# ChEMBL document CHEMBL1144173, “1-Benzylbenzimidazoles: the discovery of a novel series of bradykinin B(1) receptor antagonists” (Bioorg Med Chem Lett, 2008)
# How the values were obtained:
# B1 bradykinin receptor [1] = target: T1, B1 bradykinin receptor (Rattus norvegicus, UniProt P97583); assay: Antagonist activity at rat bradykinin B1 receptor; type: functional
# T1 sequence (P97583 whole entry): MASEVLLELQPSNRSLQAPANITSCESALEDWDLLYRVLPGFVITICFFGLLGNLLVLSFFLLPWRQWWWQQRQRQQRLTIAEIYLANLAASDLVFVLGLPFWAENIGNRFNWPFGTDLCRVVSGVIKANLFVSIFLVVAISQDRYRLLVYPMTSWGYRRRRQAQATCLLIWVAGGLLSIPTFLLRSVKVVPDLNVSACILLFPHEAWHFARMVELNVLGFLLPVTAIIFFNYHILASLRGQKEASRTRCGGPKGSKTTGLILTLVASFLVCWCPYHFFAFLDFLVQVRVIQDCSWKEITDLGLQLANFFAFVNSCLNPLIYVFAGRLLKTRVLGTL
# In short: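 Rat B1 receptor tested in the same way as the cynomolgus assay: FLIPR Ca2+ transients with inhibition of DAKD-induced fluorescence measured across multiple compound concentrations to derive functional IC50.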
# [2] = Oral bioavailability in rat at 10 mg/kg; type: ADME, organism-based; conditions: in vivo
# B1 bradykinin receptor [3] = target: T2, B1 bradykinin receptor (Homo sapiens, UniProt P46663); assay: Inhibition of human bradykinin B1 receptor
# T2 sequence (P46663 whole entry): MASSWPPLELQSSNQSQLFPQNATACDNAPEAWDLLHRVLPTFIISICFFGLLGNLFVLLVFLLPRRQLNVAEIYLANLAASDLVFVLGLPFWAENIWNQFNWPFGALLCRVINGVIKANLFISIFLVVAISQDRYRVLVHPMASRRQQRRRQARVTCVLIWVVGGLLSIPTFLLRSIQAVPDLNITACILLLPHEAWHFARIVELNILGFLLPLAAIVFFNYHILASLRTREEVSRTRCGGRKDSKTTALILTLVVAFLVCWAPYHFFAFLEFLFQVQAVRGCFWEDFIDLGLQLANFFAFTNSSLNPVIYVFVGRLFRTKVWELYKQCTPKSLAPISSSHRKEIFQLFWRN
# B1 bradykinin receptor [4] = target: T3, B1 bradykinin receptor (Macaca fascicularis, UniProt Q3BCU0); assay: Antagonist activity at Cynomolgus monkey bradykinin B1 receptor expressed in CHO cells assessed as calcium transient by FLIPR assay; type: functional, cell-based
# T3 sequence (Q3BCU0 whole entry): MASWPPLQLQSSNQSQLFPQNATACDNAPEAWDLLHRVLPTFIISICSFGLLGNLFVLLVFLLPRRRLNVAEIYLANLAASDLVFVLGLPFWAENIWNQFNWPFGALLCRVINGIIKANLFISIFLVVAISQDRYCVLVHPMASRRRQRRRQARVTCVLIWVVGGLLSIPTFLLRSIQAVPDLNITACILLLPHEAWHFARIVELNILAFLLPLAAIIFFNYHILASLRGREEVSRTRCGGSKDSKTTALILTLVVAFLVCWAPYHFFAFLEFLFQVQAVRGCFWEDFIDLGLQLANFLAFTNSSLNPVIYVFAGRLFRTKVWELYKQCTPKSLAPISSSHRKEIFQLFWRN
# MDCK [5] = assay: Ratio of permeability from basolateral to apical over apical to basolateral side of MDCK cells expressing MDR1; type: ADME, cell-based, Canis lupus familiaris; conditions: dog
# In short: (§1)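 MDR1-transfected MDCK cell monolayer. Apparent permeability (Papp) measured in the apical-to-basolateral and basolateral-to-apical directions. The A-to-B Papp is reported as passive permeability, and the efflux ratio is Papp(B→A)/Papp(A→B).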
# MDR1 = assay: Passive permeability from apical to basolateral side of MDCK cells expressing MDR1; type: ADME, cell-based, Canis lupus familiaris; conditions: dog; in short: as §1
# MDCK [6] = assay: Ratio of permeability from basolateral to apical over apical to basolateral side of MDCK cells expressing MDR1 in presence of cyclosporine; type: ADME, cell-based, Canis lupus familiaris; conditions: dog
# In short: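 MDR1-transfected MDCK monolayer run with 25 µM cyclosporine as P-gp inhibitor. Efflux ratio is Papp basolateral-to-apical divided by Papp apical-to-basolateral.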
# [7] = Aqueous solubility at pH 7.4; type: physicochemical
# Liver microsomes = assay: Metabolic stability in rat liver microsomes at 1 uM after 10 mins by LC-MS analysis in presence of NADPH; type: ADME, Microsome
# In short: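 Pooled male rat liver microsomes at 0.5 mg/ml with compound at 1 µM, 37 °C. Reaction started with NADPH, and aliquots taken at 0 and 10 min. Percent parent remaining is the 10-min/0-min signal ratio, corrected by internal standard recovery.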
IC50 (B1 bradykinin receptor [4]) [nM],SMILES,other results
–,CCCN1C(=O)C(NC(=O)Nc2ccc(N3CCN(c4ccncc4)CC3)cc2)N=C(CCc2ccccc2)c2ccccc21 (stereo not given),Ki (B1 bradykinin receptor [1]): 0.92 nM; bioavailability [2]: < 4%; Ki (B1 bradykinin receptor [3]): 0.59 nM
3220,CN1CCC(N2CCN(C(=O)[C@H]3CCCN3C(=O)c3nc4ccccc4n3Cc3ccccc3)CC2)CC1,–
884,CN1CCC(N2CCN(C(=O)[C@@H]3CCCN3C(=O)c3nc4ccccc4n3Cc3ccccc3)CC2)CC1,–
744,O=C(CCNC(=O)c1nc2ccccc2n1Cc1ccccc1)Nc1ccc2nc[nH]c2c1,–
> 5000,CCN(CC(=O)N1CCN(c2ccncc2)CC1)Cc1nc2ccccc2n1Cc1ccccc1,–
> 5000,CCN(CC(=O)N1CCN(C2CCN(C)CC2)CC1)Cc1nc2ccccc2n1Cc1ccccc1,–
1990,O=C(NCCC(=O)N1CCC2(CCOCC2)CC1)c1nc2ccccc2n1Cc1ccccc1,–
2910,CN1CCC2(CCN(C(=O)CCNC(=O)c3nc4ccccc4n3Cc3ccccc3)CC2)C1,–
> 5000,O=C1NCC2(CCN(C(=O)CCNC(=O)c3nc4ccccc4n3Cc3ccccc3)CC2)O1,–
4020,CN1CCC(N2CCN(C(=O)C3CCN(C(=O)c4nc5ccccc5n4Cc4ccccc4)CC3)CC2)CC1,–
188,CN(Cc1ccc(C2=NCCN2)cc1)C(=O)C1CCN(C(=O)c2nc3ccccc3n2Cc2ccccc2)CC1,–
962,O=C(NCCC(=O)N1CCN(c2ccncc2)CC1)c1nc2ccccc2n1Cc1ccccc1,–
14,CN(Cc1ccc(C2=NCCN2C)cc1)C(=O)CNC(=O)c1nc2ccccc2n1Cc1ccccc1,–
718,Cc1nc(-c2ccc(CN(C)C(=O)CNC(=O)c3nc4ccccc4n3Cc3ccccc3)cc2)no1,–
54,CN(Cc1ccc(C2=NCCN2)cc1)C(=O)CCNC(=O)c1nc2ccccc2n1Cc1ccccc1,–
> 5000,O=C(c1nc2ccccc2n1Cc1ccccc1)N1CCN(c2ccncc2)CC1,–
626,CN(Cc1ccc(-n2ccnc2)cc1)C(=O)CNC(=O)c1nc2ccccc2n1Cc1ccccc1,–
> 5000,CN1CCC(N2CCN(C(=O)c3nc4ccccc4n3Cc3ccccc3)CC2)CC1,–
1300,CCC(NC(=O)c1nc2ccccc2n1Cc1ccccc1)C(=O)N1CCN(C2CCN(C)CC2)CC1 (stereo not given),–
> 5000,CC(C)N(CC(=O)N1CCN(c2ccncc2)CC1)C(=O)c1nc2ccccc2n1Cc1ccccc1,–
524,O=C(CCNC(=O)c1nc2ccccc2n1Cc1ccccc1)Nc1ccc2cn[nH]c2c1,–
196,CN(Cc1ccc(CN2CCCCC2)cc1)C(=O)CNC(=O)c1nc2ccccc2n1Cc1ccccc1,–
5,CN(Cc1ccc(C2=NCCN2)cc1)C(=O)CNC(=O)c1nc2ccccc2n1Cc1ccccc1,IC50 (B1 bradykinin receptor [1]): 155 nM; Ratio (MDCK [5]): 23; Papp A→B (MDR1): 1 ×10⁻⁶ cm/s; Ratio (MDCK [6]): 1.5
> 5000,CCC(NC(=O)c1nc2ccccc2n1Cc1ccccc1)C(=O)N1CCN(c2ccncc2)CC1 (stereo not given),–

IC50 (B1 bradykinin receptor [4]) [nM],SMILES,other results
355,CCCN(CC(=O)N1CCN(c2ccncc2)CC1)C(=O)c1nc2ccccc2n1Cc1ccccc1,IC50 (B1 bradykinin receptor [1]): 396 nM
18,CCCN(CC(=O)N1CCN(C2CCN(C)CC2)CC1)C(=O)c1nc2ccccc2n1Cc1ccccc1,IC50 (B1 bradykinin receptor [1]): 23 nM
601,CN1CCC(N2CCN(C(=O)CCNC(=O)c3nc4ccccc4n3Cc3ccccc3)CC2)CC1,–
407,CN(Cc1ccc(-c2ccccn2)cc1)C(=O)CNC(=O)c1nc2ccccc2n1Cc1ccccc1,–
1170,CN(Cc1ccc(-c2nccs2)cc1)C(=O)CNC(=O)c1nc2ccccc2n1Cc1ccccc1,–
2130,CN(Cc1ccc(-c2cc[nH]n2)cc1)C(=O)CNC(=O)c1nc2ccccc2n1Cc1ccccc1,–
2,O=C(CCNC(=O)c1nc2ccccc2n1Cc1ccccc1)Nc1ccc(C2=NCCN2)nc1,IC50 (B1 bradykinin receptor [1]): 0.8 nM; Ratio (MDCK [5]): 42
> 5000,CN(Cc1ccc(-c2nnn[nH]2)cc1)C(=O)CNC(=O)c1nc2ccccc2n1Cc1ccccc1,–
1180,CN(CC(=O)N1CCN(c2ccncc2)CC1)C(=O)c1nc2ccccc2n1Cc1ccccc1,–
278,CCN(CC(=O)N1CCN(c2ccncc2)CC1)C(=O)c1nc2ccccc2n1Cc1ccccc1,–
465,CC(C)N(CC(=O)N1CCN(C2CCN(C)CC2)CC1)C(=O)c1nc2ccccc2n1Cc1ccccc1,–
6,CCN(CC(=O)N(C)Cc1ccc(C2=NCCN2)cc1)C(=O)c1nc2ccccc2n1Cc1ccccc1,IC50 (B1 bradykinin receptor [1]): 345 nM
4070,O=C([C@H]1CCCN1C(=O)c1nc2ccccc2n1Cc1ccccc1)N1CCN(c2ccncc2)CC1,–
> 5000,O=C([C@@H]1CCCN1C(=O)c1nc2ccccc2n1Cc1ccccc1)N1CCN(c2ccncc2)CC1,–
> 5000,CN(C)C(=O)c1ccc(CN(C)C(=O)CNC(=O)c2nc3ccccc3n2Cc2ccccc2)cc1,–
268,CN1CCC(N2CCN(C(=O)CN(C)C(=O)c3nc4ccccc4n3Cc3ccccc3)CC2)CC1,–
> 5000,CN1CCC2(CC1)CCN(C(=O)CCNC(=O)c1nc3ccccc3n1Cc1ccccc1)CC2,–
330,CN(Cc1ccc(-c2ncccn2)cc1)C(=O)CNC(=O)c1nc2ccccc2n1Cc1ccccc1,–
686,CN1CCC(N2CCN(C(=O)CNC(=O)c3nc4ccccc4n3Cc3ccccc3)CC2)CC1,–
–,Cc1c(C(=O)NCCC2CCN(C3CCN(C)CC3)CC2)n[nH]c1NC(=O)c1ccccc1Cl,IC50 (B1 bradykinin receptor [3]): 1.8 nM
2310,O=C(c1nc2ccccc2n1Cc1ccccc1)N1CCC(C(=O)N2CCN(c3ccncc3)CC2)CC1,–
1020,CN(Cc1ccc(C2=NCCN2)cc1)C(=O)c1nc2ccccc2n1Cc1ccccc1,–
16,CCN(CC(=O)N1CCN(C2CCN(C)CC2)CC1)C(=O)c1nc2ccccc2n1Cc1ccccc1,IC50 (B1 bradykinin receptor [1]): 15 nM; Ratio (MDCK [5]): 55; Papp A→B (MDR1): 0.6 ×10⁻⁶ cm/s; solubility [7]: 120 µg/mL; Stability (Liver microsomes): Stable; bioavailability [2]: < 5%

SMILES,IC50 (B1 bradykinin receptor [4]) [nM],other results
CN(Cc1ccc(C#N)cc1)C(=O)CNC(=O)c1nc2ccccc2n1Cc1ccccc1,> 5000,Ratio (MDCK [5]): 3; Papp A→B (MDR1): 7 ×10⁻⁶ cm/s
CN(Cc1ccc(C(N)=O)cc1)C(=O)CNC(=O)c1nc2ccccc2n1Cc1ccccc1,> 5000,–
O=C(NCC(=O)N1CCN(c2ccncc2)CC1)c1nc2ccccc2n1Cc1ccccc1,310,IC50 (B1 bradykinin receptor [1]): 417 nM
